Assay outcomes: PubChem, several laboratories
In the library only some 2.6% were active in any assay of this set; here they are far more common.
PHOSPHO1 block = inhibitors of human PHOSPHO1 phosphatase; Q8TCT1; recombinant PHOSPHO1, absorbance phosphatase assay; inhibition, % at 13.3 µM; hit rate 1.1% among 290,000; AID 1565; in the data active means inhibition above about 60%
Target sequence (Q8TCT1 whole entry, looked up): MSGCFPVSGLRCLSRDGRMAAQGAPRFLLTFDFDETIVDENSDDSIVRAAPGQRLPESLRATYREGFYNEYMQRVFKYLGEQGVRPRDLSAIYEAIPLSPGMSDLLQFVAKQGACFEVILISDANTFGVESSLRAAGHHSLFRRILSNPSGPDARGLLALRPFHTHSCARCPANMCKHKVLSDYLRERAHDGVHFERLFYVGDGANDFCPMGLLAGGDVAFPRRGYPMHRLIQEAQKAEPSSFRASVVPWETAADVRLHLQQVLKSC
ARFGAP1 inh = inhibits rat ARF GTPase activating protein 1. inhibition, % at 16.5 µM. AID 651572. hit rate 0.26% among 360,000. Q62848. Arfgap1-stimulated ARF1 GTP hydrolysis, GDP FP detection;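 active means inhibition above a per-plate limit, mean inhibition of low control wells plus 3 SD, cut at about 25% in these data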;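 further: 0% = DMSO wells with enzyme and 100% = wells lacking Arfgap1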
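Assay system: Rat Arfgap1 GAP domain (His6, aa 1-136), purified enzyme | Buffer or medium: HEPES 25 mM pH 7.5, NaCl 150 mM, MgCl2, DTT | Schedule: GTP hydrolysis reaction 2 h at 25 °C | Signal: FP of antibody-bound GDP Alexa 633 tracer, ex 620/em 688 nm | Measure: Percent inhibition of Arfgap1-stimulated GTP hydrolysis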
IMP-1 inhibitor = inhibitors of Pseudomonas aeruginosa IMP-1 metallo-beta-lactamase. inhibition, % at 5.6 µM. purified IMP-1, nitrocefin hydrolysis, epi-absorbance fluorescence. hit rate 0.45% among 290,000;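 active means inhibition above the mean plus 3 SD of all compounds in the same screening run, cut at about 4.5% in these data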;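 further: 0% = IMP-1 with DMSO and 100% = DMSO wells lacking enzyme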
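Material – recombinant IMP-1 enzyme, purified · Amount – IMP-1 0.2 nM before substrate addition · Medium – HEPES buffer pH 7.1 with ZnSO4 and Brij 35 · Timing – 25 °C, 15 min preincubation, 25 min reaction · Measured by – plate fluorescence quenching by hydrolysis product, ex 480/em 530 nm · Read-out – percent enzyme inhibition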
ASAP1 inh = inhibitors of human ASAP1 ArfGAP activity; AID 624377; hit rate 0.19% among 360,000; Q9ULH1; inhibition, % at 16.5 µM; ASAP1-stimulated ARF1 GTP hydrolysis, GDP FP detection; in the data active means inhibition above about 25%;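 further: 0% = vehicle with enzyme and substrate and 100% = no enzyme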
Target sequence (Q9ULH1 325-724 limits assumed): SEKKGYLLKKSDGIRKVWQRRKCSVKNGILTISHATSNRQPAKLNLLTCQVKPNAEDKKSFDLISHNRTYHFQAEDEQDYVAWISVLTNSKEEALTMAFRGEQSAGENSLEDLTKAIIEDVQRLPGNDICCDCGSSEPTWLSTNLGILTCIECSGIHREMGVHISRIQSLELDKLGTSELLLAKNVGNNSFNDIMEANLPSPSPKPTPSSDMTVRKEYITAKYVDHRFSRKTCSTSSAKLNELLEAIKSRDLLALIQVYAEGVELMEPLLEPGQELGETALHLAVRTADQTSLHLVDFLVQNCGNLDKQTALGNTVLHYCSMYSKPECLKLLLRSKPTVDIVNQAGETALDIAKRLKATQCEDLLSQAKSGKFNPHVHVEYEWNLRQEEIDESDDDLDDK
Calb FLC = affects C. albicans growth with fluconazole; C. albicans CaCi-2 (fluconazole-resistant clinical isolate) + fluconazole, Alamar Blue growth, 48 h; growth inhibition, % (concentration not given with the values); hit rate 0.57% among 300,000;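 active means growth inhibition above about 58% in most replicates, limit read from the data, passing the limit was not always enough; inconclusive means exactly half the replicates above a set limit; inactive means most replicates below a set limit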;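 further: all wells also contain fluconazole at 8 µg/ml as a sub-toxic cotreatment; 0% = median of DMSO wells and 100% = median of geldanamycin control wells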
VIM-2 inhibitor = inhibitors of Pseudomonas aeruginosa VIM-2 metallo-beta-lactamase; purified VIM-2, nitrocefin hydrolysis, epi-absorbance fluorescence; inhibition, % at 5.6 µM; hit rate 0.89% among 290,000; AID 1527;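 active means inhibition above the mean of all tested compounds plus 3 SD, cutoff set per screening run, cut at about 7.5% in these data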;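 further: red hydrolysis product quenches plate fluorescence so inhibitors raise well fluorescence; 0% = enzyme with DMSO and 100% = DMSO without enzyme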
ASAP1 GAP conf = ASAP1 inhibition confirmed | ASAP1-stimulated Arf1 GTPase, GDP fluorescence polarization | AID 624431 | inhibition, % at 16.5 µM | hit rate 37% among 620 | shares compounds with ASAP1 inh;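 active means mean inhibition over triplicates exceeds the hit threshold derived for the earlier primary screening run, cut at about 25% in these data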
* = called active by the depositor; ? = inconclusive; · = not tested or not shown; ! = a repeat was not active.

SMILES | PHOSPHO1 block | ARFGAP1 inh | IMP-1 inhibitor | ASAP1 inh | Calb FLC | VIM-2 inhibitor | ASAP1 GAP conf
NS(=O)(=O)c1ccc(NC(=O)CN2CCN(S(=O)(=O)/C=C/c3ccccc3)CC2)cc1 | 35 | 9 | -2 | 30* | -2 | -2 | 4
CC(C)Cn1c(-c2csc(C(C)C)c2)n[nH]c1=S | -108 | -11 | -1 | -14 | -55 | -2 | ·
Cc1cc(N2CCN(C(=O)OC(C)(C)C)C[C@@H]2C)ccc1N1CCS(=O)(=O)CC1 | · | 7 | · | -9 | · | · | ·
COc1ccccc1C(=O)N1CCC2CCN(C(=O)c3ccccc3)C2C1 (configuration not stated) | · | 9 | · | -9 | · | · | ·
Clc1cc(Cl)cc(CN2CCN(c3ncc(Cc4ccccc4)cn3)CC2)c1 | · | 11 | · | -1 | · | · | ·
O=C(NCc1ccc(F)cc1)c1cc(C2CCCCN2S(=O)(=O)Cc2ccccc2)on1 (configuration not stated) | · | -10 | · | 2 | · | · | ·
O=C(c1n[nH]c(=O)c2ccccc12)N1CCN(S(=O)(=O)c2ccccc2Cl)CC1 | · | -1 | · | 25* | · | · | 1
O=C(Nc1cccc(-c2csc(Nc3ccc(Cl)cc3)n2)c1)c1ccccc1 | 44 | 24 | · | 26* | 0 | · | 26*
COC(=O)C1=C(C)N(Cc2ccccc2C(F)(F)F)C(=NCc2ccc(OC)cc2)NC1c1ccccc1 (configuration not stated) | · | 6 | · | 21 | · | · | ·
CCn1c(SCC(=O)c2cc(C)n(-c3ccc(C(=O)OC)cc3)c2C)nnc1-c1cccnc1 | -3 | -4 | -2 | -7 | -24 | -1 | ·
COc1ccc([C@H]2CN(c3ccc(OC)cc3)C(=O)[C@@H]2CC(=O)Nc2ccccc2)cc1 | · | 0 | · | 28* | · | · | 5
CC(C)(C)c1ccc(C(O)c2ncc(-c3cccc(F)c3)[nH]2)cc1 (configuration not stated) | · | -6 | · | 13 | · | · | ·
Cc1c(OCc2nn[nH]n2)ccc2c3c(c(=O)oc12)CCC(C)C3 (configuration not stated) | 7 | -3 | -3 | 5 | -6 | 1 | ·
O=C(N/N=C/c1ccc(Br)s1)c1ccc([N+](=O)[O-])cc1 | 28 | 12 | -3 | 36* | 3 | -1 | 97*
CCCc1ccc(OCC(O)CN2CCCC2)cc1 (configuration not stated) | 24 | -6 | -4 | -4 | -66 | -2 | ·
CC1CCc2c(sc3ncnc(NCCN4CCOCC4)c23)C1 (configuration not stated) | 18 | 0 | · | -9 | -4 | · | ·
CCCCC(=O)Nc1cccc(C(=O)N/N=C/c2ccc(OC)cc2OC)c1 | -9 | 7 | -3 | 26* | 0 | -3 | 13
COc1cc(/C=C2\SC(c3ccc(C)cc3)=NC2=O)cc(OC)c1O | 17 | 9 | 2 | 25* | 51 | 4 | 36*
COc1ccc(-n2nnc3c(=O)n(CC(=O)Nc4ccc5c(c4)OCCO5)cnc32)cc1OC | 18 | 13 | -1 | 108* | 8 | -1 | 73*
CC1CCc2cccc3c2N1c1cc(C#N)c(C#N)cc1O3 (configuration not stated) | 16 | 1 | -4 | 27* | 37 | -5 | 1
O=C(Nc1ccc2c(c1)OCCO2)C1CCN(C(=O)c2ccc(Br)cc2)CC1 | -20 | 7 | -4 | 7 | 49 | -1 | ·
CC1(C)CC(=O)C=C(Nc2ccc(O)cc2)C1 | · | 2 | · | 4 | · | · | ·
Cc1ccc(S(=O)(=O)c2c(C)nn(C(C)(C)C)c2OC(=O)c2ccco2)cc1 | 29 | -8 | -3 | 8 | 32 | -3 | ·
COc1ccc(-c2ccc(C(=O)Nc3ccc(OC)nc3)c3occc23)c(C)c1 | · | -7 | · | 8 | · | · | ·
CC(C)CNc1cccc2c1S(=O)(=O)N[C@@H](CC(C)C)CO2 | · | 11 | · | 8 | · | · | ·
SMILES | PHOSPHO1 block | ARFGAP1 inh | IMP-1 inhibitor | ASAP1 inh | Calb FLC | VIM-2 inhibitor | ASAP1 GAP conf
C[C@@H]1ON(C)[C@H]2C[C@H]3c4[nH]c5c(-c6ccc7c(c6)OCO7)cccc5c4CCN3C(=O)[C@@H]12 | · | -1 | · | 15 | · | · | ·
Cc1cccc(OCc2nnc(SCC(=O)Nc3ccc(N4CCOCC4)cc3)o2)c1 | 31 | 3 | -2 | 32* | -1 | -1 | 2
N#CCCn1c(SCC(=O)NCc2ccco2)nc2ccccc21 | 30 | 6 | 0 | 9 | 11 | 0 | ·
Cc1ccc(S(=O)(=O)c2c(N)n(CCC(C)C)c3nc4ccccc4nc23)cc1 | 6 | 10 | -3 | 25* | 9 | -2 | 2
CCOC(=O)Nc1ccc2c(c1)C(=NNC(N)=S)c1ccccc1-2 | · | 8 | · | 27* | · | · | 11
O=C(CSc1n[nH]c(-c2ccncc2)n1)c1ccccc1 | 33 | 2 | -1 | 3 | 15 | 1 | ·
COc1cccc(NC(=O)CN(C)C(=O)c2ccc(N3CCCCC3)c([N+](=O)[O-])c2)c1 | · | 7 | · | 25* | · | · | 4
CCOC(=O)N1CCN(c2cc(NCCC(=O)O)c3c4c(onc24)-c2ccccc2C3=O)CC1 | 44 | · | -1 | · | · | 2 | ·
CCc1c(-c2cccc(Br)c2)ncn1CCc1ccccc1OC | · | -11 | · | -1 | · | · | ·
Cc1ccc(SCC(=O)NC2CC2)cc1 | 36 | -3 | -1 | 27* | -1 | -2 | 0
CC(Oc1ccc(Cl)cc1Cl)c1nc(-c2ccc(NC(=O)c3ccncc3)cc2)no1 (configuration not stated) | -10 | 4 | -2 | 25* | 15 | 1 | 8
NC(Cc1ccc(O)cc1)C(=O)NN=Cc1ccccc1O (configuration not stated) | · | -17 | · | -2 | · | · | ·
COC(=O)C1=C(C)N(Cc2ccc(C(F)(F)F)cc2)C(=NCc2ccc3c(c2)OCO3)NC1c1ccccc1 (configuration not stated) | · | -7 | · | 0 | · | · | ·
COc1cccc(-c2ccc3c(c2)O[C@H](CN(C)C(=O)c2ccccc2F)[C@H](C)CN([C@H](C)CO)S3(=O)=O)c1 | · | -11 | · | 25* | · | · | 4
CN1CCN(C(=O)c2cn(-c3ccccc3)nc2-c2cccs2)CC1 | -2 | -5 | -4 | 1 | 6 | -4 | ·
C[C@@H](C(=O)O)[C@H]1C[C@]1(C)[C@H](NC(=O)OCc1ccccc1)c1ccccc1 | -11 | -3 | 0 | 26* | 2 | 1 | 0
CCCCc1c(-c2ccccc2OC)ncn1Cc1ccc(F)c(F)c1 | · | 5 | · | 3 | · | · | ·
COc1ccc(NC(=O)c2ccc(-c3ccccc3C(F)(F)F)o2)cc1 | -6 | 11 | -3 | 26* | -8 | -2 | 11
Cc1ccc(NC(=O)COc2ccc(CCO)cc2-n2nc3ccccc3n2)cc1C | -3 | 5 | -1 | 26* | -4 | -2 | -1
O=C(N[C@H](Cc1ccccc1)C(=O)NCc1ccc(OC(F)(F)F)cc1)[C@H]1O[C@@H](n2ccc(=O)[nH]c2=O)[C@H](O)[C@@H]1O | · | -8 | · | 8 | · | · | ·
COc1cc2c(C#N)c(N3CCCC3)nc(N)c2c(N)n1 | 3 | -2 | -3 | 43*! | 4 | 1 | 19
